Measured values: ChEMBL document CHEMBL4725345, “DFG-1 Residue Controls Inhibitor Binding Mode and Affinity, Providing a Basis for Rational Design of Kinase Inhibitor Selectivity” (J Med Chem, 2020)

Assays:
[1] = target: Activin receptor type-2A (Homo sapiens) (UniProt P27037); assay: Binding affinity to ACTR2 (unknown origin) assessed as change in melting temperature at 10 uM incubated for 10 mins using SYPRO orange dye by RT-PCR-based fluorescence assay
[2] = target: BMP-2-inducible protein kinase (Homo sapiens) (UniProt Q9NSY1); assay: Binding affinity to BIKE (unknown origin) assessed as change in melting temperature at 10 uM incubated for 10 mins using SYPRO orange dye by RT-PCR-based fluorescence assay
Outline: (§1)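 Recombinant kinase domain at 2 μM in 10 mM HEPES pH 7.5, 500 mM NaCl, mixed with 10 μM inhibitor for 10 min at room temperature; SYPRO orange added at 1:1000; temperature-dependent unfolding fluorescence read on a real-time PCR instrument; Tm shift derived by a previously described method.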

[3] = target: Activin receptor type-1-like (Homo sapiens) (UniProt P37023); assay: Binding affinity to ACVRL1 (unknown origin) assessed as change in melting temperature at 10 uM incubated for 10 mins using SYPRO orange dye by RT-PCR-based fluorescence assay
Outline: as §1

[4] = target: T1, Dual specificity tyrosine-phosphorylation-regulated kinase 2 (Homo sapiens) (UniProt Q92630); assay: Binding affinity to DYRK2 (unknown origin) assessed as change in melting temperature at 10 uM incubated for 10 mins using SYPRO orange dye by RT-PCR-based fluorescence assay
T1 sequence (whole entry): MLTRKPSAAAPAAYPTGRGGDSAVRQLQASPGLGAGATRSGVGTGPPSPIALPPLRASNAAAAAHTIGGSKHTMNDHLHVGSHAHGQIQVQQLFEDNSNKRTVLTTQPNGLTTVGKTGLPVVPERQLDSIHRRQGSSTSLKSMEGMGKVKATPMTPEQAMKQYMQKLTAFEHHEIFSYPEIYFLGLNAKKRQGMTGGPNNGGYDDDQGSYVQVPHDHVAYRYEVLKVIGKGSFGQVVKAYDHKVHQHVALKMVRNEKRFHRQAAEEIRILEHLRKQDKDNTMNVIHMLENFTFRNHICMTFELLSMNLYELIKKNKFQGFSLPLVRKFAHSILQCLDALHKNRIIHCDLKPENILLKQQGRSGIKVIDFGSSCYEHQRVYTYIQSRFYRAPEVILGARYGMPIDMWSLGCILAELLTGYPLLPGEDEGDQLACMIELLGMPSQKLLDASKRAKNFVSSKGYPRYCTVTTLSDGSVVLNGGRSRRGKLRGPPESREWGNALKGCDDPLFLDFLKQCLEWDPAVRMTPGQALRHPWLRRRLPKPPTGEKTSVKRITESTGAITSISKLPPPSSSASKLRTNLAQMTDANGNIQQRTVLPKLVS
Outline: as §1

[5] = target: Cyclin-G-associated kinase (Homo sapiens) (UniProt O14976); assay: Binding affinity to GAK (unknown origin) assessed as change in melting temperature at 10 uM incubated for 10 mins using SYPRO orange dye by RT-PCR-based fluorescence assay
Outline: as §1

[6] = target: TGF-beta receptor type-2 (Homo sapiens) (UniProt P37173); assay: Binding affinity to TGFBR2 (unknown origin) assessed as change in melting temperature at 10 uM incubated for 10 mins using SYPRO orange dye by RT-PCR-based fluorescence assay
Outline: as §1

[7] = target: Bone morphogenetic protein receptor type-1A (Homo sapiens) (UniProt P36894); assay: Binding affinity to BMPR1A (unknown origin) assessed as change in melting temperature at 10 uM incubated for 10 mins using SYPRO orange dye by RT-PCR-based fluorescence assay
Outline: as §1

[8] = target: Dual specificity protein kinase CLK2 (Homo sapiens) (UniProt P49760); details: dose 10.0 µM, time 10.0 min
Homo sapiens = organism: Homo sapiens; assay: Binding affinity to RSK4B (unknown origin) assessed as change in melting temperature at 10 uM incubated for 10 mins using SYPRO orange dye by RT-PCR-based fluorescence assay
Outline: as §1

[9] = target: Serine/threonine-protein kinase pim-1 (Homo sapiens) (UniProt P11309); assay: Binding affinity to PIM1 (unknown origin) assessed as change in melting temperature at 10 uM incubated for 10 mins using SYPRO orange dye by RT-PCR-based fluorescence assay
[10] = target: TGF-beta receptor type-1 (Homo sapiens) (UniProt P36897); assay: Binding affinity to TGFBR1 (unknown origin) assessed as change in melting temperature at 10 uM incubated for 10 mins using SYPRO orange dye by RT-PCR-based fluorescence assay
Outline: as §1

[11] = target: Serine/threonine-protein kinase pim-3 (Homo sapiens) (UniProt Q86V86); assay: Binding affinity to PIM3 (unknown origin) assessed as change in melting temperature at 10 uM incubated for 10 mins using SYPRO orange dye by RT-PCR-based fluorescence assay
Outline: as §1

In the case of `CC(=O)c1cccc(-c2cnc3ccc(NCC4CC4)nn23)c1`, the ΔTm [1] is reported as > 6 °C, the ΔTm [2] is reported as > 6 °C and the ΔTm [3] is reported as > 6 °C. The ΔTm [4] was > 4 °C, the ΔTm [5] was > 6 °C and the ΔTm [6] was > 6 °C. The ΔTm [7] was > 6 °C, the ΔTm [8] was > 4 °C and the ΔTm (Homo sapiens) was > 4 °C. The ΔTm [9] was > 6 °C, the ΔTm [10] was > 6 °C and the ΔTm [11] was > 6 °C.
